Laboratory results published in PMC10847618 (Heliyon, 2024).
“And” between values parts separate entries of the source, which are not always exact repeats. Equal entries are not always repeated. “Also recorded” adds a separate entry of the source. Where two headings read alike, the source gives them in different places.

What was measured:
[1] = test system: P. falciparum CQ^S-3D7; assay: Growth inhibition assay; type: cell-based, Plasmodium falciparum; conditions: for inhibition at 10 µM: 3D7, 10 μM; for IC50: one intra-erythrocytic cycle
[2] = target: recombinant 6xHis-CDPK1 protein (rPfCDPK1) (Plasmodium falciparum, UniProt P62344); assay: Microscale thermophoresis; type: binding
recombinant 6xHis-CDPK1 protein (rPfCDPK1), sequence (P62344 whole entry): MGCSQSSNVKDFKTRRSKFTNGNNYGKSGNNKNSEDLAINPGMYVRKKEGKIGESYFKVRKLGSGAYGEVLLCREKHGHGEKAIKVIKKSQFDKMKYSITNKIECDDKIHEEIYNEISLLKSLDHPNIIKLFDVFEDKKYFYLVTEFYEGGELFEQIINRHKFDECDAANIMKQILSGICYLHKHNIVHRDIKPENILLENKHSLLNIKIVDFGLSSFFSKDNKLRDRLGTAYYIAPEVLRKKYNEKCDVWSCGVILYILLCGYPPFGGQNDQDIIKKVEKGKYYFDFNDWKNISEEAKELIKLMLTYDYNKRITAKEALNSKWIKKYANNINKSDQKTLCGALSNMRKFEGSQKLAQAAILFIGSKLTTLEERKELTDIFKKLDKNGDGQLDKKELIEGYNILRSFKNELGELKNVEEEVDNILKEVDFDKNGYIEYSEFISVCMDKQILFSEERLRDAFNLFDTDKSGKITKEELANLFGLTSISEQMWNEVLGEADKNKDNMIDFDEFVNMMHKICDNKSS
Method in brief: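 Recombinant 6xHis-PfCDPK1 (10 μM) in HEPES-NaCl (pH 7.5) with 0.05 % Tween-20 was labelled with 30 μM cysteine-reactive red maleimide dye for 30 min at RT in the dark. It was then column-purified, keeping fractions below 1000 fluorescence counts. Test compound was serially titrated (4.8 nM–80 μM or 2.4 nM–40 μM) against constant labelled protein and premixed 10 min at RT in the dark. MST was run at RT, 20 % LED and 40 % MST power.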

[3] = target: rPfCDPK1 (Plasmodium falciparum, UniProt P62344); assay: In vitro kinase assay; type: biochemical
rPfCDPK1, sequence (P62344 whole entry): as above
Method in brief: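 100 ng 6xHis-CDPK1 per reaction in 100 mM Tris-Cl pH 7.4, 50 mM MgCl2, 2.5 mM DTT, 2.5 mM MnCl2, with or without Ca2+ (2.5 mM EGTA). Dephosphorylated bovine casein substrate. Enzyme pre-incubated with test compound (1 or 5 µM) for 20 min at RT. ATP-started reaction run 1 h at 30 °C. ADP formation read by ADP-Glo luminescence.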

[4] = test system: mammalian kinome (HepG2 lysate); assay: In vitro kinase assay with HepG2 lysate; type: biochemical, human; conditions: HepG2 cytosolic fraction; 1 and 5 μM
Method in brief: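 HepG2 cells (10^7) were lysed for 1 h at 4 °C in 20 mM Tris (pH 7.7), 0.5 % NP-40, 200 mM NaCl, 50 mM NaF, 0.2 mM orthovanadate, protease inhibitors and 0.1 % 2-mercaptoethanol. The lysate was spun at 13,000 rpm for 10 min. Kinase activity of the supernatant was measured by ADP-Glo luminescence with test compound at 1 and 5 μM.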

[5] = test system: P. falciparum CQ^R-RKL-9; assay: Growth inhibition assay; type: cell-based, Plasmodium falciparum
[6] = test system: CQ^S-3D7 P. falciparum; assay: Growth progression analysis / blood stage-specific effect; type: cell-based, Plasmodium falciparum
[7] = test system: hemozoin in synchronized ring-stage parasites; assay: Hemozoin assay; type: cell-based, Plasmodium falciparum; conditions: 10 μM; 30 h
Method in brief: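 P. falciparum cultures were synchronized at ring stage, held at 6 % parasitemia, and treated with test compound for 30 h in triplicate. Cells were then treated with 2.5 % SDS in 0.1 M sodium bicarbonate (pH 8.8) for 10 min at RT and centrifuged. The pellet was resuspended in 5 % SDS/50 mM NaOH for 30 min. Monomeric heme was read as A405 minus A750.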

[8] = Hemolytic activity; type: cell-based, human; conditions: human, red blood cell suspension (10 %, v/v), pH 7.4
Method in brief: (§1)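 Washed human RBCs (10 %, v/v) were resuspended in PBS (pH 7.4) and incubated with test compound at 1.5–800 μM for 1 h at 37 °C. After centrifugation, supernatant absorbance was read at 415 nm. RBCs treated with 1 % (v/v) Triton X-100 were the positive control. Run in triplicate.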

[9] = test system: human RBCs; assay: Hemolytic activity; type: cell-based; conditions: 1.5–800 μM
Method in brief: as §1

[10] = MTT cytotoxicity assay; type: cell-based, human; conditions: human, HEK293 cells
Method in brief: (§2)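 Cells were seeded in DMEM with 10 % FBS (HEK293 2 × 10^4 per well; HepG2 10^4 per well) and incubated overnight at 37 °C in 5 % CO2. Test compound was added at 2.5–600 μM (HEK293) or 2–500 μM (HepG2) for 24 h at 37 °C, with untreated cells as control. MTT was added (stock 5 mg/mL in PBS), formazan was dissolved in DMSO, and absorbance read at 570 nm. Run in triplicate.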

[11] = test system: HEK293 cells; assay: MTT cytotoxicity assay; type: cell-based, human; conditions: HEK293; 2.5–600 μM
Method in brief: as §2

[12] = MTT cytotoxicity assay; type: cell-based, human; conditions: human, HepG2 cells
Method in brief: as §2

[13] = test system: HepG2 cells; assay: MTT cytotoxicity assay; type: cell-based, human; conditions: HepG2; 2–500 μM
Method in brief: as §2

[14] = test system: PfCDPK1; conditions: cited from earlier work
[15] = test system: P. falciparum CQ^S-3D7; conditions: stated IC50 of the standard drug, used as positive control; ref not given; cited from earlier work
[16] = Plasmodium falciparum, CQ^S-3D7
[17] = Plasmodium falciparum, 3D7, CQ^S-3D7

With `O=C(/C=C/c1cn(Cc2cn(-c3ccnc4cc(Cl)ccc34)nn2)c2ccccc12)c1cccc(Br)c1` [7f, (E)-1-(3-bromophenyl)-3-(1-((1-(7-chloroquinolin-4-yl)-1H-1,2,3-triazol-4-yl)methyl)-1H-indol-3-yl)prop-2-en-1-one] the inhibition at 10 µM [1, 16] was over 50%.
In the case of `O=C(/C=C/c1cn(Cc2cn(-c3ccnc4cc(Cl)ccc34)nn2)c2ccccc12)c1ccccc1Cl` [7h, (E)-1-(2-chlorophenyl)-3-(1-((1-(7-chloroquinolin-4-yl)-1H-1,2,3-triazol-4-yl)methyl)-1H-indol-3-yl)prop-2-en-1-one], the inhibition at 10 µM [1, 16] is reported as over 50%.
In the case of `COc1ccccc1C(=O)/C=C/c1cn(Cc2cn(-c3ccnc4cc(Cl)ccc34)nn2)c2ccccc12` [7l, (E)-3-(1-((1-(7-chloroquinolin-4-yl)-1H-1,2,3-triazol-4-yl)methyl)-1H-indol-3-yl)-1-(2-methoxyphenyl)prop-2-en-1-one], the IC50 [1, 17] is reported as 2400 nM, the Kd [2] is reported as 17300 nM and the “PI of PfCDPK1 (inhibition of phosphorylation activity)” value ([3]; 1 μM) is reported as 71.9%. For the same compound, the “inhibition of host kinase activity in words” value [4] was “no inhibition of the host kinase activity”.
Work on `COc1ccc(C(=O)/C=C/c2cn(Cc3cn(-c4ccnc5cc(Cl)ccc45)nn3)c3ccccc23)cc1` [7n, (E)-3-(1-((1-(7-chloroquinolin-4-yl)-1H-1,2,3-triazol-4-yl)methyl)-1H-indol-3-yl)-1-(4-methoxyphenyl)prop-2-en-1-one] yielded an inhibition at 10 µM [1, 16] of over 50%.
For `O=C(/C=C/c1cn(Cc2cn(-c3ccnc4cc(Cl)ccc34)nn2)c2ccccc12)c1cccs1` [7p, (E)-3-(1-((1-(7-chloroquinolin-4-yl)-1H-1,2,3-triazol-4-yl)methyl)-1H-indol-3-yl)-1-(thiophen-2-yl)prop-2-en-1-one], the inhibition at 10 µM [1, 16] was over 50%.
Work on `Cc1ccccc1C(=O)/C=C/c1cn(Cc2cn(-c3ccnc4cc(Cl)ccc34)nn2)c2ccccc12` [7r, (E)-3-(1-((1-(7-chloroquinolin-4-yl)-1H-1,2,3-triazol-4-yl)methyl)-1H-indol-3-yl)-1-o-tolylprop-2-en-1-one] yielded an IC50 ([1]; CQ^S-3D7) of 1800 nM, an inhibition at 10 µM [1, 16] of over 50% and an IC50 [1, 17] of 3500 nM. For the same compound, the IC50 ([5]; CQ^R-RKL-9, one intra-erythrocytic cycle) was 2700 nM, the “Resistance Index (RI)” value ([5]; IC50 CQ^R-RKL-9/CQ^S-3D7) was 1.49 and the “intra-erythrocytic progression: stage affected” value [6] was “effective against the mature stages of the parasite”. The “growth progression, morphology” value ([6]; ring stage treated at IC50 concentration, 40 and 56 h post-treatment) was “stuck at the trophozoite stage with altered morphology”, the “free monomeric heme (control-free heme)” value [7] was 48.8% and 48% and the hemolysis at 1 h, 50 µM [8] was 2.3%. For the same compound, the hemolysis at 1 h, 800 µM [8] was 5.9%, the “hemolytic activity in words” value [9] was “no significant lysis; also recorded: no apparent hemolytic activity” and the viability at 24 h, 100 µM [10] was over 90%. The cytotoxicity in words [11] was “non-cytotoxic”, the viability at 24 h, 100 µM [12] was over 90% and the cytotoxicity in words [13] was “non-cytotoxic”. It also gave a Kd [2] of 7200 nM, an inhibition at 1 µM ([3]; read-out: PI of PfCDPK1 (inhibition of phosphorylation activity), 1 μM) of 45.5% and an inhibition at 5 µM ([3]; read-out: PI of PfCDPK1 (inhibition of phosphorylation activity), 5 μM) of 43.8%. For the same compound, the “inhibition of host kinase activity in words” value [4] was “no inhibition of the host kinase activity; also recorded: no inhibitory effect on the human kinome; also recorded: no inhibitory effect on the human kinases”.
In the case of `CCCCCC(=O)NCCc1c[nH]c2ccccc12` [A, N-[2-(1H-indol-3-yl)ethyl]hexanamide], the “PfCDPK1 inhibition potency in words” value [14] is given as “sub-micromolar potency”.
In the case of `CCN(CC)CCCC(C)Nc1ccnc2cc(Cl)ccc12` (stereo not drawn) [CQ, chloroquine], the IC50 [15] is listed as 25 nM.
In the case of `O=Cc1cn(Cc2cn(-c3ccnc4cc(Cl)ccc34)nn2)c2ccccc12` [compound 9, 1-((1-(7-chloroquinolin-4-yl)-1H-1,2,3-triazol-4-yl)methyl)-1H-indole-3-carbaldehyde], the “growth inhibition in words” value ([1]; at the tested concentration, CQ^S 3D7) is reported as “poor inhibition; also recorded: not a good inhibitor”.
